Each structure is given as a SMILES string. Values after ≈ are worked out from the molar mass of the structure shown.

One series relates to ARO. Put plainly: Cytotoxicity against human ARO cells after 48 hrs by MTS assay. As to conditions: Homo sapiens, ARO, 48 h; read-out: LD50 (the source's name). The series is classed as functional.
The target in series [1] is T1, Thyroid hormone receptor beta (Homo sapiens, UniProt P10828).
T1 sequence (P10828 whole entry): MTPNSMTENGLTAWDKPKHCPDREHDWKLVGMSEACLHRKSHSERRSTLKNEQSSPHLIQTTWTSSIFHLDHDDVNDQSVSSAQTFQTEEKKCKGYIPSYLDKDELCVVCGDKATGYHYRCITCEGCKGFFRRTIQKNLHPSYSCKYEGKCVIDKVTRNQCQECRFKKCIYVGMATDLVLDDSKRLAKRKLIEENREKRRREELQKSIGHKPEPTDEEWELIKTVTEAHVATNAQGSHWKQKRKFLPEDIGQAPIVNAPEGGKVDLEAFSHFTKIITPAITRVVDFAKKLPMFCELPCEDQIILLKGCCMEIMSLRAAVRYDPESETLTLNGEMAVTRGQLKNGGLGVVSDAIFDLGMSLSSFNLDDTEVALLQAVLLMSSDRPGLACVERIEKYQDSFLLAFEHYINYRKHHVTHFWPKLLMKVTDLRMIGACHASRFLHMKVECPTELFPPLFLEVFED
The series can be described thus: Displacement of labeled SRC2-2 from human TRbeta expressed in BL21 (DE3) cells FP assay. The series is classed as cell-based. A digest of the protocol: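 Competitive fluorescence polarization. Assay liquid was PBS containing 5% DMSO. For TRβ, hTRβ1 LBD (His6, T209-D461) was expressed in BL21 (DE3).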

Series [2] concerns the target T2, Thyroid hormone receptor alpha (Homo sapiens, UniProt P10827).
T2 sequence (P10827 whole entry): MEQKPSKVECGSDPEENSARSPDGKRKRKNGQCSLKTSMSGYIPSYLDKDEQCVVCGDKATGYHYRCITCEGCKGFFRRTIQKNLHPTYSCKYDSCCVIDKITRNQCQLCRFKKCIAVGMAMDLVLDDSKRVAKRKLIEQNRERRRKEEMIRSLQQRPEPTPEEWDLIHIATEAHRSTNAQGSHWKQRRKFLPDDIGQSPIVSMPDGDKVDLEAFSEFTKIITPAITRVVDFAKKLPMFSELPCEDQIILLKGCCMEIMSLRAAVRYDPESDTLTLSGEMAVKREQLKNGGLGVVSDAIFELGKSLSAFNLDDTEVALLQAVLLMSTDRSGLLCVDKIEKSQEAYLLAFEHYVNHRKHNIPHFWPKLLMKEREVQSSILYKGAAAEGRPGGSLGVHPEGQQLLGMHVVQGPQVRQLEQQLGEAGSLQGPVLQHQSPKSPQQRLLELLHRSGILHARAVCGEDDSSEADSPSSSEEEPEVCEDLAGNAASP
Put plainly: Displacement of labeled SRC2-2 from human TRalpha by FP assay.

The test system of another series is U2OS. The series can be described thus: Cytotoxicity against human U2OS cells after 48 hrs by MTS assay. The series is classed as functional. As to conditions: Homo sapiens, U2OS, 48 h; read-out: LD50 (the source's name).
Another series can be described thus: physchem. As to conditions: PBS.

`C=CC(=O)c1ccc(CCCCC)cc1`: the figures for the CC50 in the series on ARO and in the series on U2OS were 20 µM and 22.7 µM, respectively. In addition, the results for the half-inhibitory concentration (IC50) in series [1] and in series [2] were 33.9 µM and 60.9 µM, respectively.

On to `CCCCCCc1ccc(C(=O)CCN(C)CCc2ccccc2)cc1`, for which the CC50 stood at 2.5 µM in the series with ARO and 18.4 µM with U2OS. Besides, the IC50 came to 1.5 µM in series [1] and 3.6 µM in series [2]. The compound also returned a solubility in “physchem” of 15 µM (≈ 5.27 µg/mL).

Turning to `CCCCCCc1ccc(NC(=O)/C=C/c2ccccc2)cc1`, the concentration for half-maximal inhibition (IC50) in series [1] and in series [2] was over 100 µM each time.

As for `CCCCCCc1ccc(C(=O)CCN(C)CCO)cc1`, the CC50 with ARO and with U2OS was 13.2 µM throughout. The 50% inhibitory concentration (IC50) in series [1] was 1.6 µM; in series [2], 3 µM. The solubility in “physchem” was determined as 97 µM (≈ 28.3 µg/mL).

Regarding `CCCCCCc1ccc(C(=O)CCN(C)C)cc1`, the values for the concentration for half-maximal inhibition (IC50) in series [1] and in series [2] were 4.3 µM and […], respectively.

In the case of `CCCCCCc1ccc(C(=O)CCN(C(C)C)C(C)C)cc1`, the CC50 with ARO stood at 15.4 µM; in the series on U2OS, 20.7 µM. Besides, the IC50 in series [1] came out at 2 µM; in series [2] it was 4.1 µM. This compound yielded a solubility in the series “physchem” of 55 µM (≈ 17.5 µg/mL).

For `CCCCCCc1ccc(C(=O)CCN(C)Cc2ccco2)cc1`, the IC50 was determined as 12.1 µM in series [1] and 22.6 µM in series [2].

For `CCCCCCc1ccc(C(=O)CCl)cc1`, the IC50 in series [1] worked out at 23.1 µM; in series [2], 47.7 µM.

On to `C=CC(=O)c1ccc(CCCCCCC)cc1`, for which the CC50 with ARO came to 69.2 µM; with U2OS it was 36.7 µM. In addition, the IC50 in series [1] was 10.5 µM; in series [2] it was 23 µM.

Regarding `C=CC(=O)c1ccc(CCCCCCCC)cc1`, the CC50 in the series with ARO was determined as 111 µM; in the series on U2OS, 50.5 µM. For the same compound, the IC50 amounted to 11.4 µM in series [1] and 21.4 µM in series [2].

As to `C=CC(=O)Oc1ccc(CCCCC)cc1`, the CC50 in the series with ARO was 21.2 µM; in the series on U2OS it was 36.5 µM. In addition, the IC50 in series [1] is 55.8 µM; in series [2] it was over 100 µM.

`C=CC(=O)Oc1ccccc1CCCCCC`: the results for the CC50 in the series on ARO and with U2OS were 14.6 µM and 19.4 µM, respectively. The IC50 in series [1] amounted to 8.2 µM; in series [2] it was 39.1 µM.

Turning to `C=CC(=O)c1ccc(CC(C)(C)C)cc1`, the CC50 in the series with ARO was 5.8 µM; with U2OS it was 27.5 µM. Moreover, the figures for the half-inhibitory concentration (IC50) in series [1] and in series [2] were 43.5 µM and 69.6 µM, respectively.

On to `CCCCCCc1ccc(C(=O)CC)cc1`, for which the IC50 in series [1] and in series [2] was over 100 µM each time.

Take `C=CC(=O)c1ccc(CCCC)cc1`: the CC50 is 9.9 µM with ARO and 25.6 µM in the series on U2OS. Also, the 50% inhibitory concentration (IC50) in series [1] is 66 µM; in series [2], 71 µM.

`CCCCCCc1ccc(NC(=O)CCC(=O)O)cc1`: the concentration for half-maximal inhibition (IC50) in series [1] and in series [2] was over 100 µM in each case.

Consider `C=CC(=O)[C@H]1CC[C@H](CC(C)(C)C)CC1`, for which the results for the CC50 in the series on ARO and with U2OS were 92.8 µM and 50.2 µM, respectively. In addition, the IC50 was 69.1 µM in series [1] and 75.6 µM in series [2].

For the compound `C=CC(=O)Oc1ccc(CCC)cc1`, the CC50 in the series with ARO turned out to be 4.8 µM; in the series on U2OS, 121 µM. For the same compound, the half-inhibitory concentration (IC50) in series [1] is 61 µM; in series [2], over 100 µM.

`CCCC(=O)Nc1cccc2c1CCCC2`: the CC50 in the series on ARO stood at 54.7 µM; with U2OS, 101 µM. For the same compound, the 50% inhibitory concentration (IC50) in series [1] came out at 69.8 µM; in series [2] it was 85.3 µM.

For the compound `CCCCCCc1ccc(C(=O)CCN(CCCC)CCCC)cc1`, the CC50 in the series on ARO came to 5.4 µM; in the series on U2OS, 25.5 µM. Further, the IC50 in series [1] came to 4.2 µM; in series [2] it was 6.9 µM. The same compound registered a solubility in the series “physchem” of 152 µM (≈ 52.5 µg/mL).

For the compound `CCCCCCc1ccc(C(=O)CCN(C2CCCCC2)C2CCCCC2)cc1`, the results for the IC50 in series [1] and in series [2] were 12.7 µM and 16.5 µM, respectively.

As for `CCCCCCCc1ccc(C(=O)/C=C/c2ccccc2)cc1`, the CC50 with ARO was over 200 µM; in the series on U2OS it was 57 µM. Moreover, the concentration for half-maximal inhibition (IC50) in series [1] and in series [2] was over 100 µM each time. Besides, the solubility in the series “physchem” worked out at 30 µM (≈ 9.19 µg/mL).
